The list is a sample of the results.
PGC1a acetyl up: compounds raising PGC1a acetylation signal, primary screen, PGC1a modulator project, cell-based, U2OS, AlphaScreen, signal-increasing mode. overnight. activation, % at 15.6 µM. 0.21% of 350,000 active. AID 651723, 2012;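 active = every replicate reaching activation of at least 50%, whatever the mean replicate activation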;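 also: hits raise the AlphaScreen acetylation signal above neutral controls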
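Test system: U2OS cells expressing flag-PGC1a plus GCN5; Amount: 7000 U2OS cells per well; Compound: single test concentration per compound; Incubation: compound overnight at 37 °C, each detection step 1 h RT; Signal: AlphaScreen lysate read.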
* = called active by the depositor.

SMILES	PGC1a acetyl up
CC1CCCN(Cc2c(O)ccc3c4c(c(=O)oc23)CCCC4)C1 (stereo not drawn)	-49
CCOc1nc(NC(=O)NS(=O)(=O)c2ccccc2F)nc(-c2ccccc2)n1	-50
COc1ccc(-c2noc(CCC(=O)N3CCN(c4cccc(C)c4C)CC3)n2)cc1	-44
CO[C@@H]1CN(C)C(=O)c2cc(NC(C)=O)ccc2OC[C@H](C)N(Cc2cc(F)ccc2F)C[C@H]1C	-55
O=c1c(Cl)c(Cl)cnn1Cc1nnc(-c2ccc(Cl)cc2)o1	73*
CC(C)(O)c1cc(=O)sc2nc3ccccc3n12	-50
CC1CC(C)CN(S(=O)(=O)c2ccc(C(=O)NCCCn3ccnc3)cc2)C1 (stereo not drawn)	580*
CCC(=O)Nc1cccc(C(=O)/C=C/c2ccccc2)c1	-41
CCC(=O)Nc1ccc2c(c1)OC[C@@H](C)N(C(=O)c1cnccn1)C[C@H](C)[C@H](OC)CN(C)C2=O	-59
Cc1ccc(NC(=O)Cn2ncc(Cl)c(Cl)c2=O)cc1S(=O)(=O)N1CCCCC1	90*
CC(C)NC(=O)c1c(O)c2ccccc2[nH]c1=O	97*
Nc1ccccc1-c1ccn[nH]1	-41
CCN=C(N/N=C/c1ccc([N+](=O)[O-])cc1)SC	59*
COc1ccc(OCCCC(=O)OCC(=O)Nc2c(C)nn(-c3ccccc3)c2C)cc1	-85
O=C(NCc1cccnc1)C1CC(=O)N(C2CCCCC2)C1 (stereo not drawn)	-44
O=c1[nH]cnc2c1ccn2C1OC(CO)C(O)C1O (stereo not drawn)	138*
N#Cc1c(C#N)c(O)c2ccccc2c1O	-46
C[C@@H](C(=O)Nc1cc(C(F)(F)F)ccc1N1CCOCC1)N1C(=O)C2CC=CCC2C1=O (stereo partly drawn)	-41
CC(C)C#Cc1ccc([C@@H]2[C@H](CO)N3C(=O)CN(C(=O)NC4CCCC4)C[C@@H]23)cc1	-107
C[C@H](CO)N1C[C@H](C)[C@H](CN(C)S(=O)(=O)c2cn(C)cn2)OCCCC[C@H](C)Oc2ccc(NC(=O)Nc3cccc4ccccc34)cc2C1=O	-52
C[C@H]([C@@H](N)C(=O)N[C@@H](C(=O)O)[C@@H]1O[C@H](n2ccc(=O)[nH]c2=O)[C@@H](O)[C@H]1O)[C@@H](O)c1ccc(O)cn1	-46
COc1cccc(CN2C[C@@H]3N[C@H](C2)C3c2ccc(-c3ccccc3OC)cc2)c1 (stereo partly drawn)	58*
COc1ccc(C#Cc2ccc([C@@H]3[C@H](CO)N4CCCCN(C(=O)Nc5ccc(F)cc5)C[C@@H]34)cc2)cc1	71*
COc1ccccc1/C=C1\SC(=O)N(CCC(=O)NCCCn2ccnc2)C1=O	214*
Cc1cc(SCC(=O)NC(=O)NCc2ccco2)nc2ccccc12	85*
SMILES	PGC1a acetyl up
O=C1C=CCCN1C(=O)/C=C/c1ccccc1Cl	-73
O=C(OCc1nnc(-c2ccccc2)o1)C1=COCCO1	-61
CN1[C@@H]2CC(OC(=O)[C@H](CO)c3ccccc3)C[C@H]1[C@@H]1O[C@@H]12 (stereo partly drawn)	-58
Cc1cccc(-n2c(CNC(=O)c3cccc([N+](=O)[O-])c3C)n[nH]c2=S)c1	-46
Cc1nc([N+](=O)[O-])c(Br)n1CC(=O)c1ccc(Br)cc1	-64
CN(Cc1ccccc1)S(=O)(=O)c1ccc(S(=O)(=O)N(Cc2ccc(F)cc2)C2CCCC2)cc1	-44
Cn1ncc(C(=O)Nc2ccc(Cl)cc2)c1C(F)(F)F	-65
Cc1ccc(C(=O)N2CCN(c3ccc(NC(=S)NC(=O)c4cccs4)cc3)CC2)cc1	53*
CC1=C(Cl)C2=NS(=O)(=O)CCN2C=C1Cl	-47
C[C@@H]1CN([C@@H](C)CO)C(=O)c2c(c3ccccc3n2C)-c2ccccc2CO[C@@H]1CN(C)C(=O)[C@H](C)c1ccccc1	115*
COc1cccc(Cn2c(NCc3cccnc3)nc3c2c(=O)n(C)c(=O)n3C)c1	-71
Cc1cc(O)c(N=Nc2ccc(C(=O)O)cc2)cc1C	-50
CO[C@H]1CN(C)C(=O)c2cc(NS(C)(=O)=O)ccc2OC[C@H](C)N(C(=O)NC(C)C)C[C@H]1C	-48
COc1ccc(COc2cc(-c3cccc(OC)c3)nc3ccc(NC(=O)c4cccnc4)cc23)cc1	53*
CCn1cc(C(=O)NCc2cccnc2)c2cc(OC)c(OC)cc2c1=O	-45
CO[C@@H]1CN(C)C(=O)c2ccc(NS(C)(=O)=O)cc2OC[C@@H](C)N(Cc2nccs2)C[C@@H]1C	-45
O=C(O)C1C2CC3OC(=O)C1C3C2 (stereo not drawn)	-62
CCCCC(=O)Nc1ccc(NC(=O)c2cccs2)cn1	-49
CC(C)(C)c1ccc(NC(=O)N2CCN(c3ccc([N+](=O)[O-])cn3)CC2)cc1	191*
CN(C)Cc1csc(NC(=O)Nc2ccccc2-c2ccccc2)n1	52*

Screening data deposited in PubChem by Broad Institute.
